# Compound activity as filed in PubChem.
# L major viab – reduces viability of Leishmania major promastigotes; resazurin fluorescence viability; inhibition, % at 10 µM; actives 9% (n = 200,000); AID 1063;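 note: promastigotes grown with compound for 44 hours at 28 °C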
# Wee1 stabilizer – inhibitors of human Wee1 degradation; HeLa Luc-Wee1K328M stability, luciferase luminescence; 100% = proteasome inhibitor MG132 effect; reporter increase, % at 5 µM; actives 1.2% (n = 220,000); AID 1321;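 active = activation above the mean of all tested compounds plus 3 SD, set per screening run, cut at about 8.8% in these data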;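 note: cells exposed to compound for 20 h before luminescence read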
# CHOP inhibitor – CHOP inhibition in unfolded protein response; CHO-K1 CHOP-promoter luciferase, tunicamycin-induced, 15-18 h; inhibition, % at 10 µM; actives 3.8% (n = 220,000);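 active = compounds that reduced the stress-induced luciferase reporter signal by more than about 70% of percent inhibition, limit read from the data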
# Rad51 HR inh – Rad51 (human) homologous recombination inhibition; Q06609; hRad51 DNA strand exchange, fluorescence dequenching; inhibition, % at 10 µM; actives 0.085% (n = 200,000); AID 1385;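 active = inhibition above 40% at the single screening dose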
#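 Test system: preformed human Rad51 ssDNA filaments. Compound dosing: single dose, 10 µM final compound. Incubation: filaments 15 min 37 °C, then compound 30 min. Technique: FRET fluorescence dequenching, excitation 485 nm, emission 520 nm. Read-out basis: percent inhibition from fluorescence, normalised to plate control and blank means. Benchmarks: plate controls and plate blanks.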
# Arbovirus anti – blocks arbovirus infection | actives 0.37% (n = 200,000) | arbovirus infection cell-based antiviral screen | inhibition, % at 10 µM; in the data active = inhibition above about 30%
# PKD1 inh – inhibitors of human PKD1 kinase | PKD1 kinase fluorescence polarization assay | inhibition, % (concentration not given with the values) | actives 0.056% (n = 200,000)
# Target sequence (Q15139 whole entry, looked up): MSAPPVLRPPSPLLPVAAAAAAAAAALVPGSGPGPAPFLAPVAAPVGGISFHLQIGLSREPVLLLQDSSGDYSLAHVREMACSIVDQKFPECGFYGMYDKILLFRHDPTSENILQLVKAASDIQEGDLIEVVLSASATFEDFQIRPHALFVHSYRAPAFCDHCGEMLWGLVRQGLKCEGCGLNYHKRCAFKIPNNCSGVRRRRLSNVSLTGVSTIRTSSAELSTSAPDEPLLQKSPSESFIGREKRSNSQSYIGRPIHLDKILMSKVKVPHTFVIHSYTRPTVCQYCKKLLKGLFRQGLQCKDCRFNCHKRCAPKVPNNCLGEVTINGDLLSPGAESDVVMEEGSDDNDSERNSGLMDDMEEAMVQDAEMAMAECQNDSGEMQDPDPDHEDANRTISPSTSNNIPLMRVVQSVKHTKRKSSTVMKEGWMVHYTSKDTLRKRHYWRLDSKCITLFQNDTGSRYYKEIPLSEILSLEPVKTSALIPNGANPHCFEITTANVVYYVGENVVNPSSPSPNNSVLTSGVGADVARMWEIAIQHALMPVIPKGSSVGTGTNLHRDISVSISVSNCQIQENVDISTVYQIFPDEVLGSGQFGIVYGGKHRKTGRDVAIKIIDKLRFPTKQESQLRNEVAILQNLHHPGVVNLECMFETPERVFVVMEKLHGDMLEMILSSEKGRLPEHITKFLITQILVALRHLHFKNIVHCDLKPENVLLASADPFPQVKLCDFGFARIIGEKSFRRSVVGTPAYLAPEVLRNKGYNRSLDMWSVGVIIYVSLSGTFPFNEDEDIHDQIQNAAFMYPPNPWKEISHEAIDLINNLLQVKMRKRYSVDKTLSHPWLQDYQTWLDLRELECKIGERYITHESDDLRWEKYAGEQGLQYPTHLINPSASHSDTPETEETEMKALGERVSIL
# Hits are given with their value; i = inactive; nt = not tested or not shown. Shown are actives, neighbours in structure and some others; about 12% of the full set was active somewhere. Cut-off read from the data, not from the text of the source, unless noted: active = inhibition above about 50%; inactive = the rest.
SMILES,L major viab,Wee1 stabilizer,CHOP inhibitor,Rad51 HR inh,Arbovirus anti,PKD1 inh
COc1ccc(C(=O)C2CCCN(Cc3ccc4nonc4c3)C2)c(OC)c1 (stereo unspecified),88,i,i,i,i,i
NS(=O)(=O)c1ccc(NC(=S)NC(=O)c2ccc(Br)o2)cc1,i,i,i,i,i,i
O=C(c1cc2n(n1)C(C(F)(F)F)CC(c1ccco1)N2)N1CCc2ccccc2C1 (stereo unspecified),54,i,83,i,i,i
COc1cccc(-c2nn(-c3ccccc3)cc2CN(C)C(C)c2ccon2)c1 (stereo unspecified),i,i,i,i,i,i
N#Cc1c(N)nc2c(c1N)CC(CCl)O2 (stereo unspecified),57,i,i,i,i,i
COc1ccc(-c2nnc(SC(C(=O)c3c[nH]c4ccccc34)c3ccccc3)n2N)cc1OC (stereo unspecified),57,i,i,i,i,i
COC(=O)c1c(-c2ccc(F)cc2)csc1NC(=O)C1CCCO1 (stereo unspecified),i,i,i,i,i,i
O=C(Cn1nc2n(c1=O)-c1ccccc1SC2)N/N=C/c1cccs1,nt,i,i,i,nt,nt
CCN(CC)S(=O)(=O)c1ccc(Nc2nc3ccccc3n3nnnc23)cc1,67,i,i,i,i,i
COC(=O)c1cc(S(=O)(=O)C(C)C)c(S(C)=O)s1 (stereo unspecified),nt,i,i,i,nt,nt
CC1CN(c2ccc([N+](=O)[O-])cc2Cl)CCN1S(C)(=O)=O (stereo unspecified),nt,i,i,i,nt,nt
CC1=CCP(=O)(c2ccccc2)C1 (stereo unspecified),i,i,72.3,i,i,i
COC(=O)c1c(NC(=O)c2nc3ccccc3s2)sc2c1CC(C)(C)NC2(C)C,87,i,i,nt,i,i
NC(=O)C(=O)N/N=C/c1cccc(C(F)(F)F)c1,i,i,i,i,i,i
Cc1nn(Cc2ccccc2Cl)c(Cl)c1C(=O)NCCc1ccccc1,i,10,i,i,i,i
CC(=O)c1ccc(OCC(C)C)c(CN2CCCCC2)c1,86,i,i,i,i,i
CCC(=O)c1ccccc1OCCN1CCN(CC)CC1,i,i,i,i,i,i
O=C(c1ccc(-c2ccccc2)cc1)C1CCCN(Cc2ccncc2)C1 (stereo unspecified),93,i,i,nt,i,i
CC(C(=O)Nc1cc([N+](=O)[O-])ccc1Cl)N1CCN(c2ccc(O)cc2)CC1 (stereo unspecified),i,i,i,i,i,i
O=C(c1ccccc1)c1ccc2nc(-c3ccc(NC(=O)c4ccccc4F)cc3)[nH]c2c1,61.2,i,i,i,i,i
COc1ccc(Br)cc1/C=C/C(=O)c1ccc(NC(C)=O)cc1,100,i,i,i,i,i
CCOC(=O)C1CCCN(C(=O)c2cc3ccccc3oc2=O)C1 (stereo unspecified),i,i,i,i,i,i
O=C(C1CC1)N(Cc1ccco1)c1nc(-c2ccccc2)cs1,58,i,i,i,i,i
CC(C)(C)OC(=O)NCCNC(=O)c1cccs1,nt,i,i,i,nt,nt
CCNC(=S)N(Cc1cc2cccc(C)c2[nH]c1=O)C1CCCC1,96.5,i,i,i,i,i
SMILES,L major viab,Wee1 stabilizer,CHOP inhibitor,Rad51 HR inh,Arbovirus anti,PKD1 inh
CCOC(=O)CSc1nc2ccc(NC(C)=O)cc2s1,i,i,90,i,i,i
CCCn1c(=N)n(CC(=O)c2ccco2)c2ccccc21,i,i,i,i,i,i
C/C(N)=C(/C#N)C(=O)CSc1nc2scc(-c3ccccc3)c2c(=O)n1C,i,i,i,i,i,i
Fc1ccc(OCCCCCCN2CCCC2)cc1,95,i,i,i,i,i
CC1CC(CCN)(c2ccccc2)C(C)CN1C (stereo unspecified),nt,i,i,nt,nt,nt
C=CCNS(=O)(=O)c1cc(S(=O)(=O)NCC=C)c(OC)cc1OC,i,i,i,i,i,i
O=C(NCC12CC3CC(CC(C3)C1)C2)c1cc2n(n1)C(C(F)(F)F)CC(c1ccco1)N2 (stereo unspecified),i,i,102,nt,i,i
CCc1ccc2c(Cl)c(C(=O)N/N=C/c3c[nH]c4ccccc34)sc2c1,i,i,71.3,nt,i,i
CNCc1ccccc1Sc1ccc(OC)cc1,i,i,i,nt,i,i
CC(C)c1cc(C(C)C)c(S(=O)(=O)N2c3ccccc3[C@@]3(Br)C[C@H]4C(=O)N[C@@H](Cc5ccccc5)C(=O)N4[C@@H]23)c(C(C)C)c1,nt,nt,nt,i,nt,nt
CCOc1c(OC)ccc2c3c(c(=O)oc12)CCCC3,i,i,i,i,i,i
COC(=O)c1ccsc1NC(=O)CN1CCN(Cc2ccc3c(c2)OCO3)CC1,i,i,i,i,i,i
O=C(CNC(=S)N(Cc1ccccc1F)C1CCCCC1)NCC1CCCO1 (stereo unspecified),i,i,i,i,i,i
C[C@@H]1CC=C[C@H]2[C@H]1C(=O)N(Cc1ccccc1)[C@H]2c1ccc(F)c(Br)c1,nt,nt,76,i,nt,nt
COc1ccc(CCNC(=O)CN2CCN(c3cccc(C(F)(F)F)c3)CC2)cc1,i,i,86,i,i,i
N#CC(C(=O)Nc1ccc(Cl)c(Cl)c1)=C1Nc2ccccc2N1,i,i,73,i,i,i
COc1ccc(-c2cnn(C3CCS(=O)(=O)C3)c2N)cc1 (stereo unspecified),i,i,i,i,i,i
Cc1ccccc1C(=O)Nc1ccc(N2CCCC2)cc1,i,10,i,i,i,i
Cc1ccc(Cl)c(OCCCCN(C)Cc2ccccc2)c1,91,i,i,i,i,i
N#C/C(=C\c1cccc([N+](=O)[O-])c1)c1nnc2n1CCCCC2,61,i,i,i,i,i
COc1ccc(NC(=O)c2ccc(Cl)c(S(=O)(=O)N3CCc4ccccc4C3)c2)cn1,i,i,i,i,i,i
CN(C)NC(=S)NC1CC2CCC1C2 (stereo unspecified),nt,i,i,nt,nt,nt
O=C(c1cccc([N+](=O)[O-])c1)N1CCN(c2cccc(Cl)c2)CC1,i,i,i,i,i,i
COc1ccc(CCCc2nc3ccccc3[nH]2)cc1,nt,9.9,i,i,nt,nt
CC(=O)NNC(=S)NC(=O)c1ccc(C)cc1,i,i,80,i,i,i
CCN(CC)P(=O)(Nc1ccccc1Br)c1ccc(N(C)C)cc1NC(=O)c1ccco1 (stereo unspecified),73.2,i,i,i,i,i
CCN(CC)c1ccc(/C=N/NC(=O)CNC(=O)c2ccccn2)cc1,i,i,i,i,i,i
COc1cc(C(=O)NC(CCSC)C(=O)OCc2cc([N+](=O)[O-])cc3c2OCOC3)cc(OC)c1OC (stereo unspecified),i,9.6,i,i,i,i
Cc1ccc(-n2c(N)c(C(=O)Nc3ccccc3F)sc2=S)cc1C,i,i,i,i,i,i
Cc1ccc(N=C2NC(=O)/C(=C\c3ccsc3)S2)c(C)c1,i,i,71.8,nt,i,i
